According to ChEMBL document CHEMBL2151003, “Synthesis and antitumor activity of ring A modified glycyrrhetinic acid derivatives” (Eur J Med Chem, 2011):
Activity calls are given as the source filed them. The calls are words filed in the database; no cut-off is given here.

Columns and labels:
[1] = Cytotoxicity against human 518A2 cells after 96 hrs by SRB assay; type: functional, cell-based
Procedure, shortened: (§1)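 Monolayer cultures in RPMI 1640 with 10% heat-inactivated FBS and penicillin/streptomycin, 37 °C, 5% CO2. Exponentially growing cells were seeded, then treated 24 h later with serial dilutions (0–30 µM; DMSO or DMF ≤0.5% final) for 96 h. Cells were fixed with 10% TCA at 4 °C, stained with 0.4% SRB and solubilized in 10 mM Tris base; A570 was read. IC50 came from semi-log dose–response curves, ≥3 independent experiments.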

DLD-1 = assay: Cytotoxicity against human DLD1 cells after 96 hrs by SRB assay; type: functional, cell-based; procedure, shortened: as §1
A549 [2] = assay: Cytotoxicity against human A549 cells after 96 hrs by SRB assay; type: functional, cell-based; procedure, shortened: as §1
[3] = Cytotoxicity against human A253 cells after 96 hrs by SRB assay; type: functional, cell-based; procedure, shortened: as §1
[4] = Cytotoxicity against human Lipo cells after 96 hrs by SRB assay; type: functional, cell-based; procedure, shortened: as §1
MCF7 = assay: Cytotoxicity against human MCF7 cells after 96 hrs by SRB assay; type: functional, cell-based; procedure, shortened: as §1
SW-1736 = assay: Cytotoxicity against human SW1736 cells after 96 hrs by SRB assay; type: functional, cell-based; procedure, shortened: as §1
8505C = assay: Cytotoxicity against human 8505C cells after 96 hrs by SRB assay; type: functional, cell-based; procedure, shortened: as §1
A2780 = assay: Cytotoxicity against human A2780 cells after 96 hrs by SRB assay; type: functional, cell-based; procedure, shortened: as §1
HCT-116 = assay: Cytotoxicity against human HCT116 cells after 96 hrs by SRB assay; type: functional, cell-based; procedure, shortened: as §1
A-431 = assay: Cytotoxicity against human A431 cells after 96 hrs by SRB assay; type: functional, cell-based; procedure, shortened: as §1
HT-29 = assay: Cytotoxicity against human HT-29 cells after 96 hrs by SRB assay; type: functional, cell-based; procedure, shortened: as §1
A549 [5] = assay: Induction of apoptosis in human A549 cells assessed as apoptotic effect at 20 uM after 24 to 48 hrs by trypan blue cell counting analysis; type: functional
Procedure, shortened: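 A549 cells (approx. 500,000 per flask) were grown 24 h, then given compound-containing medium for about 24–48 h. Collected cells were pelleted, washed in PBS and mixed 1:1 with 0.4% trypan blue in PBS, pH 7.2. An automated counter distinguished cells with intact and with damaged membranes. Results are % apoptosis ± standard error, 6 experiments each.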

A549 [6] = assay: Induction of apoptosis in human A549 cells assessed as appearance of green fluorescent cells at 20 uM after 24 to 48 hrs by acridine orange/ethidium bromide staining based fluorescence microscopy; type: functional, cell-based
Procedure, shortened: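 Approx. 500,000 A549 cells per flask were grown 24 h, then exposed to compound-containing medium for 24–48 h. Cells from the supernatant were pelleted, washed and resuspended in PBS, mixed with AO/EB and examined by fluorescence microscopy. Green fluorescence was scored as apoptotic and red nuclei as necrotic; the read-out is qualitative.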

Row | Structure (SMILES) | IC50 [1] | IC50 (DLD-1) | IC50 (A549 [2]) | IC50 [3] | IC50 [4] | IC50 (MCF7) | IC50 (SW-1736) | IC50 (8505C) | IC50 (A2780) | IC50 (HCT-116) | IC50 (A-431) | IC50 (HT-29) | Activity (A549 [5]) | Activity (A549 [6])
1 | CCOC(=O)[C@@]1(C)CC[C@]2(C)CC[C@]3(C)C(=CC(=O)[C@@H]4[C@@](C)(CCC(=O)O)[C@H](C(C)(C)O)CC[C@]43C)[C@@H]2C1 | > 30 µmol | > 30 µmol | > 30 µmol | > 30 µmol | > 30 µmol | > 30 µmol | > 30 µmol | > 30 µmol | > 30 µmol | – | – | – | – | –
2 | C=C(C)[C@@H]1CC[C@]2(C)[C@H](C(=O)C=C3[C@@H]4C[C@@](C)(C(=O)OCC)CC[C@]4(C)CC[C@]32C)[C@@]1(C)CCC(=O)OCC | 9.28 µmol | > 30 µmol | > 30 µmol | > 30 µmol | > 30 µmol | 25.42 µmol | 26.74 µmol | > 30 µmol | 5.89 µmol | – | – | – | – | –
3 | CCOC(=O)[C@@]1(C)CC[C@]2(C)CC[C@]3(C)C(=CC(=O)[C@@H]4[C@@]5(C)C[C@H]6O[C@H]6C(C)(C)[C@@H]5CC[C@]43C)[C@@H]2C1 | > 30 µmol | > 30 µmol | > 30 µmol | > 30 µmol | > 30 µmol | > 30 µmol | – | – | – | > 30 µmol | > 30 µmol | > 30 µmol | – | –
4 | COC(=O)[C@@]1(C)CC[C@]2(C)CC[C@]3(C)C(=CC(=O)[C@@H]4[C@@]5(C)CC[C@H](OC(=O)[C@H](CO[Si](C)(C)C(C)(C)C)NC(=O)OC(C)(C)C)C(C)(C)[C@@H]5CC[C@]43C)[C@@H]2C1 | > 30 µmol | > 30 µmol | > 30 µmol | 28.59 µmol | > 30 µmol | – | – | > 30 µmol | – | – | – | – | – | –
5 | CCOC(=O)[C@@]1(C)CC[C@]2(C)CC[C@]3(C)C(=CC(=O)[C@@H]4[C@@]5(C)CC[C@H](OC(=O)CCC(=O)O)C(C)(C)[C@@H]5CC[C@]43C)[C@@H]2C1 | 28.99 µmol | > 30 µmol | > 30 µmol | > 30 µmol | > 30 µmol | – | – | > 30 µmol | – | – | – | – | – | –
6 | CCCCCCCCO/N=C1\CC[C@]2(C)[C@H]3C(=O)C=C4[C@@H]5C[C@@](C)(C(=O)OC)CC[C@]5(C)CC[C@@]4(C)[C@]3(C)CC[C@H]2C1(C)C | > 30 µmol | > 30 µmol | > 30 µmol | > 30 µmol | > 30 µmol | 26.35 µmol | 17.77 µmol | > 30 µmol | 19.73 µmol | – | – | – | – | –
7 | COC(=O)[C@@]1(C)CC[C@]2(C)CC[C@]3(C)C(=CC(=O)[C@@H]4[C@@]5(C)CC[C@H](OC(=O)[C@H](CSCc6ccccc6)NC(=O)OC(C)(C)C)C(C)(C)[C@@H]5CC[C@]43C)[C@@H]2C1 | > 30 µmol | > 30 µmol | > 30 µmol | > 30 µmol | > 30 µmol | – | > 30 µmol | > 30 µmol | – | – | – | – | – | –
8 | CCOC(=O)[C@@]1(C)CC[C@]2(C)CC[C@]3(C)C(=CC(=O)[C@@H]4[C@@]5(C)CCC(=O)C(C)(C)[C@@H]5CC[C@]43C)[C@@H]2C1 | > 30 µmol | > 30 µmol | > 30 µmol | > 30 µmol | > 30 µmol | > 30 µmol | > 30 µmol | > 30 µmol | > 30 µmol | – | – | – | – | –
9 | COC(=O)[C@@]1(C)CC[C@]2(C)CC[C@]3(C)C(=CC(=O)[C@@H]4[C@@]5(C)CC[C@H](OC(=O)[C@@H](N)CSSC[C@H](N)C(=O)O[C@H]6CC[C@]7(C)[C@H]8C(=O)C=C9[C@@H]%10C[C@@](C)(C(=O)OC)CC[C@]%10(C)CC[C@@]9(C)[C@]8(C)CC[C@H]7C6(C)C)C(C)(C)[C@@H]5CC[C@]43C)[C@@H]2C1 | 24.54 µmol | > 30 µmol | 18.75 µmol | 19.07 µmol | 22.6 µmol | – | 16.82 µmol | 15.1 µmol | – | – | – | – | 40.91% | Active
10 | COC(=O)[C@@]1(C)CC[C@]2(C)CC[C@]3(C)C(=CC(=O)[C@@H]4[C@@]5(C)CCC(=O)C(C)(C)[C@@H]5CC[C@]43C)[C@@H]2C1 | > 30 µmol | > 30 µmol | > 30 µmol | > 30 µmol | > 30 µmol | > 30 µmol | 29.09 µmol | > 30 µmol | > 30 µmol | – | – | – | – | –
11 | COC(=O)[C@@]1(C)CC[C@]2(C)CC[C@]3(C)C(=CC(=O)[C@@H]4[C@@]5(C)Cc6nccnc6C(C)(C)[C@@H]5CC[C@]43C)[C@@H]2C1 | > 30 µmol | > 30 µmol | > 30 µmol | > 30 µmol | > 30 µmol | > 30 µmol | > 30 µmol | > 30 µmol | > 30 µmol | – | – | – | – | –
12 | COC(=O)[C@@]1(C)CC[C@]2(C)CC[C@]3(C)C(=CC(=O)[C@@H]4[C@@]5(C)CC[C@H](OC(=O)[C@@H](N)CSCc6ccccc6)C(C)(C)[C@@H]5CC[C@]43C)[C@@H]2C1 | 16.78 µmol | > 30 µmol | 17.9 µmol | 15.84 µmol | 16.72 µmol | – | 15.69 µmol | 15.45 µmol | – | – | – | – | 60.64% | Active
13 | CCOC(=O)[C@@]1(C)CC[C@]2(C)CC[C@]3(C)C(=CC(=O)[C@@H]4[C@@]5(C)CCC(=O)OC(C)(C)[C@@H]5CC[C@]43C)[C@@H]2C1 | > 30 µmol | > 30 µmol | > 30 µmol | 28.73 µmol | > 30 µmol | 20.58 µmol | 12.71 µmol | > 30 µmol | 15 µmol | – | – | – | – | –
14 | COC(=O)[C@@]1(C)CC[C@]2(C)CC[C@]3(C)C(=CC(=O)[C@@H]4[C@@]5(C)CC/C(=N\OC(C)C)C(C)(C)[C@@H]5CC[C@]43C)[C@@H]2C1 | > 30 µmol | > 30 µmol | > 30 µmol | > 30 µmol | > 30 µmol | > 30 µmol | > 30 µmol | > 30 µmol | > 30 µmol | – | – | – | – | –
15 | COC(=O)[C@@]1(C)CC[C@]2(C)CC[C@]3(C)C(=CC(=O)[C@@H]4[C@@]5(C)CC[C@H](OS(=O)(=O)c6ccc(C)cc6)C(C)(C)[C@@H]5CC[C@]43C)[C@@H]2C1 | > 30 µmol | > 30 µmol | > 30 µmol | > 30 µmol | > 30 µmol | – | – | > 30 µmol | – | – | – | – | – | –
16 | CCOC(=O)[C@@]1(C)CC[C@]2(C)CC[C@]3(C)C(=CC(=O)[C@@H]4[C@@]5(C)CC=CC(C)(C)[C@@H]5CC[C@]43C)[C@@H]2C1 | > 30 µmol | > 30 µmol | > 30 µmol | > 30 µmol | > 30 µmol | > 30 µmol | – | – | – | > 30 µmol | > 30 µmol | > 30 µmol | – | –
17 | COC(=O)[C@@]1(C)CC[C@]2(C)CC[C@]3(C)C(=CC(=O)[C@@H]4[C@@]5(C)CC[C@H](OC(=O)CCC(=O)O)C(C)(C)[C@@H]5CC[C@]43C)[C@@H]2C1 | > 30 µmol | > 30 µmol | > 30 µmol | > 30 µmol | > 30 µmol | – | – | > 30 µmol | – | – | – | – | – | –
18 | C=C(C)[C@@H]1CC[C@]2(C)[C@H](C(=O)C=C3[C@@H]4C[C@@](C)(C(=O)OCC)CC[C@]4(C)CC[C@]32C)[C@@]1(C)CCC(=O)O | > 30 µmol | > 30 µmol | > 30 µmol | > 30 µmol | > 30 µmol | > 30 µmol | > 30 µmol | > 30 µmol | > 30 µmol | – | – | – | – | –
19 | COC(=O)[C@@]1(C)CC[C@]2(C)CC[C@]3(C)C(=CC(=O)[C@@H]4[C@@]5(C)CC[C@H](OC(=O)[C@H](CSC(=O)OC(C)(C)C)NC(=O)OC(C)(C)C)C(C)(C)[C@@H]5CC[C@]43C)[C@@H]2C1 | > 30 µmol | > 30 µmol | > 30 µmol | > 30 µmol | > 30 µmol | – | > 30 µmol | > 30 µmol | – | – | – | – | – | –
